# CHO-K1 Ca ag – counter-screen for M1 agonists: effect in parental CHO-K1 cells; Fluo-8 calcium fluorescence; scaled to maximal ATP response, vehicle zero; activation, % at 3 µM; hit rate 0.48% among 360,000; in the data active means activation above about 15%;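 further: untransfected CHO-K1 host cells lacking M1 receptor as counterscreen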
# M1 PAM parental – counter-screen for M1 PAMs: effect in parental CHO-K1 cells. activation, % at 3 µM. ATP EC20, Fluo-8 calcium fluorescence; 0% at ATP EC20, 100% at ATP max. hit rate 0.02% among 360,000;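 active means activation above the run cutoff, the mean activation of all test compounds plus 3 SD, cut at about 40% in these data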;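 further: peak over basal fluorescence ratio in a 140 s read after ATP addition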
# OX1R antag-1 – blocks the human orexin 1 receptor | CHO/OX1R cells, Fluo-8 calcium fluorescence, orexin A | inhibition, % at 5 µM | hit rate 0.43% among 330,000 | AID 434989;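 active means inhibition above its plate's threshold, mean inhibition of all tested compounds on the plate plus 3 SD, cut at about 37% in these data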;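 further: 0% = orexin A challenge wells and 100% = SB-334867-A antagonist wells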
# Target sequence (O43613 whole entry, looked up): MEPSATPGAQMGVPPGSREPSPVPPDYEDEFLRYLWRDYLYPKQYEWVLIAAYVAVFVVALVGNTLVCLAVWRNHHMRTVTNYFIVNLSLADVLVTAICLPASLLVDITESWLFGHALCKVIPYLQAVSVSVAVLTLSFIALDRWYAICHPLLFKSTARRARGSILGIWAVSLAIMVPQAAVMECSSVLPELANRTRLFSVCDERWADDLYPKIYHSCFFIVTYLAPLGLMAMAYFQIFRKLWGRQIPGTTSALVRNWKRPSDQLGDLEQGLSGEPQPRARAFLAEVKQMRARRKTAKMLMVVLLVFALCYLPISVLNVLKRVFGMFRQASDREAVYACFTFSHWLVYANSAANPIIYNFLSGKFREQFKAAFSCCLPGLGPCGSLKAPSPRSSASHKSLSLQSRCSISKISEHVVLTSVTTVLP
# CHO parental Ca – signal in parental CHO cells, OX1R antagonist counter-screen | parental CHO-K1, ATP-induced calcium, Fluo-8 fluorescence | inhibition, % at 5.6 µM | AID 463079 | hit rate 0.63% among 330,000;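 active means inhibition above that plate's mean sample inhibition plus 3 SD, cut at about 26% in these data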;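 further: 0% = ATP-challenged DMSO wells and 100% = DMSO wells without ATP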
#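 Material – parental CHO cells · Reagent – ATP stimulus · Compound – single nominal dose of 5.6 µM per compound · Detection – Fluo-8 fluorescence · Read-out basis – percent inhibition of calcium signal · Controls – ATP-challenged DMSO wells low, unchallenged DMSO wells high · Repeats – no replicates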
# CHO-K1 Ca antag – counter-screen for M1 antagonists: effect in parental CHO-K1 cells. inhibition, % at 3 µM. AID 602250. ATP-induced calcium, Fluo-8 fluorescence. hit rate 0.6% among 360,000;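 active means inhibition above a per-plate cutoff, the plate's mean sample inhibition plus 3 SD, cut at about 24% in these data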;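 further: 0% = DMSO plus EC80 ATP and 100% = DMSO alone without ATP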
# OX1R antag-2 – antagonists of human orexin 1 receptor (OX1R); inhibition, % at 6.6 µM; AID 485270; OX1R-expressing cells, FRET antagonist read-out; hit rate 1.8% among 330,000; in the data active means inhibition mostly above about 38%, no sharp cut-off; inactive means mostly below about 40%;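 further: 0% = agonist challenge alone and 100% = reference antagonist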
# Active calls of the source: *; / = no result given; ! = not confirmed by another sample. A selection: hits, their analogues and other compounds. The true share with any hit is near 2.9%.
SMILES,CHO-K1 Ca ag,M1 PAM parental,OX1R antag-1,CHO parental Ca,CHO-K1 Ca antag,OX1R antag-2
CCC(=O)c1ccc(OCc2ccc(C(=O)c3ccccc3)cc2)cc1,12,-9,33,65*,11,24
COc1ccc(C2=CN(Cc3ccccc3)CCC2=O)cc1,2,11,-5,-12,-16,15
Cc1ccc2nc3c(cc(C(=O)NCC4CCCO4)c(=N)n3C3CCCC3)c(=O)n2c1 (centres undefined),0,17,-21,-13,-15,58*
CN(/N=C/c1ccc(-c2ccc([N+](=O)[O-])cc2)o1)c1ccccc1,17*,-13,60*,53*,30*,28
CC(=O)C1=C(c2ccc(Br)cc2)C(=O)c2ccccc2C1=O,1,20,-35,-15,-15,36
COc1ccc(CCNC(=O)Cn2ccc3cc(S(=O)(=O)N4CCCC4)ccc32)cc1OC,0,18,9,-15,-2,57*
CCCN1C(=O)/C(=C\C=C2/Sc3ccccc3N2CCO)SC1=S,1,7,10,-22,2,31
Cc1ccc(C(O)c2ncc(-c3ccccc3C(F)(F)F)[nH]2)cc1F (centres undefined),2,17,/,/,-15,/
O=C(Cn1cc([N+](=O)[O-])nc1[N+](=O)[O-])N1CCN(c2ccccc2)CC1,0,0,-7,9,-2,48*
CCSc1nsc(NC(=O)Nc2cccc(F)c2)n1,18*,5,104*,101*,19,84*
COc1cc(OC)c(C2=NOC(C(=O)Nc3ccc4c(c3)OCO4)C2)cc1Cl (centres undefined),18*,2,-13,-12,0,17
Cc1nnc(N/N=C/c2cc([N+](=O)[O-])c(N3CCC(C)CC3)cc2N2CCC(C)CC2)n1N,0,21,-32,-34,-12,146*
O=[N+]([O-])c1c(NCCO)cc(N2CCCCCC2)c2nonc12,1,24,-18,-7,-13,42
Cc1ccc2cc3cc(C(=O)NCCCN4CCCC4=O)oc3nc2c1,0,-8,-15,-8,0,22
CC(=O)N(Cc1ccccc1)Cc1cn(CCC#N)nc1-c1cccc([N+](=O)[O-])c1,1,5,-29,-23,-8,11
Cn1c(-c2ccc3c(c2)OCO3)cnc1NCc1ccccc1,3,-7,-4,-24,-2,6
COc1ccc(NS(=O)(=O)c2ccc(OCC(=O)N3CCCC3)cc2)cc1,17*,20,-11,-1,-7,26
COC(=O)c1ccccc1NC(=O)c1ccc2c(c1)OCCCO2,1,15,-5,-16,-7,59*
CCOc1ccccc1OCC(=O)OCC(=O)NNC(=O)c1ccc([N+](=O)[O-])cc1,1,-8,-4,-11,-6,55*
O=C(Nc1cccc(F)c1)Nc1cccc(Cl)c1,16*,-9,24,34,30*,31
OC(CNCCc1ccc(C(F)(F)F)cc1)COC(c1ccccc1)c1ccccc1 (centres undefined),1,-12,49*,89*,18,-5
Cc1ccc(NC(=O)CSc2ncnc3ccccc23)cc1S(=O)(=O)N1CCCCCC1,12,-4,21,34*,27*,38
Cc1ccsc1C1CC(=O)OC2=C1C(=O)CC(C)(C)C2 (centres undefined),/,/,-1,-2,/,12
O=C(CCC(=O)c1ccc(F)cc1)OCc1nnc(-c2ccc([N+](=O)[O-])cc2)o1,3,9,-2,-9,-11,41*
Cc1ccc(NC(=O)CCNS(=O)(=O)c2cccc3nsnc23)cc1F,3,-14,-20,-6,-12,25
SMILES,CHO-K1 Ca ag,M1 PAM parental,OX1R antag-1,CHO parental Ca,CHO-K1 Ca antag,OX1R antag-2
CCn1c2ccccc2c2cc(NC(=O)CSc3nnc(-c4ccccc4OC)n3N)ccc21,1,15,-10,-11,7,56*
O=S(=O)(c1ccc(Cl)cc1)N1CCCc2ccccc21,0,11,-29,-22,0,18
O=C(Nc1nc2c(s1)COc1ccccc1-2)c1cccs1,8,15,-23,-15,-8,56*
CCOC(=O)c1ccc(NC(=O)N2CCN(c3cccc(OC)c3)CC2)cc1,13,2,-33,-7,-3,2
Cc1cccc(C(=O)NC(C)C(c2cccs2)N2CCOCC2)c1 (centres undefined),15*,12,-20,-14,-3,16
CC1CC(C)CN(C(=O)c2cccc(S(=O)(=O)N3c4ccccc4CC3C)c2)C1 (centres undefined),0,11,/,/,-4,/
CS(=O)(=O)c1ccc(C(=O)OCC(=O)NC23CC4CC(CC(C4)C2)C3)cc1[N+](=O)[O-],0,7,42*,68*,-10,26
COc1cc2c(cc1NC(=O)C(c1ccccc1)c1ccccc1)CCCC2,0,10,36,32*,-12,21
CC[C@@H]1Cc2[nH][nH]c(=O)c2[C@H](c2ccc(Cl)cc2)O1,0,7,/,/,-9,/
CCc1cc(C(=O)NC2CCCc3c2cnn3-c2cccc(C)c2C)n(C)n1 (centres undefined),/,/,38,62*,/,60*
COc1ccc2nc(C)cc(SCC(=O)O)c2c1,0,18,-20,0,24*!,0
C[C@H](NC(=O)C1CC(=O)N(c2ccc3c(c2)OCCO3)C1)C(=O)N1CCCCC1 (some centres undefined),3,12,-3,1,-11,1
Cc1nnc(SC(C)C(=O)Nc2ccc(N3CCOCC3)cc2)n1Cc1ccccc1 (centres undefined),1,9,/,/,-4,/
NC(=O)c1ccc(N2CCN(S(=O)(=O)c3cccs3)CC2)c([N+](=O)[O-])c1,17*,-8,56*,46*,23,15
Cc1nc(NCCc2ccccc2)c2oc3ccccc3c2n1,7,6,19,46*,17,37*
Oc1ccccc1CNc1ccc(OC(F)(F)F)cc1,4,8,17,13,-7,19
O=C(CN1C(=O)NC2(CCCc3ccccc32)C1=O)NCc1cccs1 (centres undefined),1,7,1,-11,4,-1
Cc1ccc(C)c(NC(=S)NNc2ccc(F)cc2F)c1,-1,16,83*,71*,-6,17
Cn1cc(CNCc2ccc(OC(F)(F)F)cc2)c(-c2ccc3c(c2)OCCO3)n1,12,4,16,40*,22,33
CCC(C)c1ccc(S(=O)(=O)N2CCN(C(=O)c3ccc(Cl)c(S(=O)(=O)N4CCOCC4)c3)CC2)cc1 (centres undefined),3,-4,/,/,-5,/
COCCn1c(SCC(=O)Nc2ccccc2)nnc1-c1ccoc1C,0,3,-19,-12,-12,13
O=C1c2ccccc2C(=O)c2c1ccc(C(=O)N1CCCCC1)c2NCCO,0,11,-11,6,-2,25
COc1ccc(C2(c3ccc(OC)cc3)NC(=O)N(CC(=O)Nc3ccc(C(N)=O)cc3)C2=O)cc1,-1,-20,-8,-7,4,12
Cc1nn(-c2ccccc2)c(C)c1NC(=O)COc1ccccc1C#N,1,7,/,/,4,/
